Screen size: about 2,500 compounds; about 460 (18%) were called active.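 Rule for the calls: active = mean activation above a cutoff of low control average plus 3 SD from the earlier screen (cut at about 12% in these data); inactive = the rest.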 Not all results are given here.
Experiment: IANBD-channel fluorescence artefacts in buffer – biochemical, artefact control for cardiac RTF calcium sensitizer project, confirmation (AID 504382)
Conditions: IANBD fluorescence interference counterscreen, EC20 Ca2+, at 7.2 µM, stronger effect = higher value, scaled: EC20 calcium 0, EC100 calcium 100
Procedure, shortened: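 Technique: fluorescence, 480/540 nm / Medium: MOPS-based buffer with KCl, MgCl2, EGTA, NTA, DTT, pH 7.2 / Probe or stimulus: calcium at EC20 level, 0.472 mM final / Repeats: triplicate wells per compound / Times: 15 min compound exposure at 25 °C / Measure: compound fluorescence interference relative to control well signal range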

Structure (SMILES)	fluorescence artifact activation
C=CCOc1ccc(C2OC34CCCCC3C(C#N)(C#N)C2(C#N)C(=N)O4)cc1 (stereo not drawn)	0.84% (inactive)
Cc1ccc(NC(=O)CN(C)c2ccc(S(=O)(=O)N3CCCC3)cn2)cc1	18.6% (active)
Cc1ccc(C(=O)COC(=O)C2CCC2)cc1	7.89% (inactive)
CCC(=O)N(C)CCc1cc2c(c(OC)c1/C=N/NC(=O)c1ccc(Br)cc1)OCO2	0.24% (inactive)
CCOC(=O)CC1=NS(=O)(=O)c2ccccc2N1	2.81% (inactive)
CCN1C(=O)/C(=C/C=C2/CCCN2C)OC1=S	0.08% (inactive)
O=C(Nc1ccccc1F)C(=Cc1sc(N2CCOCC2)nc1-c1ccccc1)C(=O)Nc1ccccc1F	0.15% (inactive)
CCCN1C=CC(=CC=C(C#N)C#N)C=C1	4.48% (inactive)
Cc1[nH]nc2c1C(c1cc(Br)cs1)C(C#N)=C(N)O2 (stereo not drawn)	0.04% (inactive)
N#CC1(C#N)CC(C=O)=C(N)C1(C#N)CC(=O)c1ccc(F)cc1 (stereo not drawn)	2.93% (inactive)
O=C(NCc1cccc(C(F)(F)F)c1)c1cccc2c1C(=O)c1ccc(N3CCC(Cc4ccccc4)CC3)cc1S2(=O)=O	0.26% (inactive)
CN1CCC/C1=C/C=C1\SC(=S)NC1=O	0.02% (inactive)
N=C1/C(=C\c2coc3ccccc3c2=O)C(=O)N=C2SC=CN12	-0.01% (inactive)
Cn1c(=O)c2cc(NCc3ccccc3)nnc2n(C)c1=O	0.34% (inactive)
COc1ccc(CN2CCN(C(=O)c3ccccc3F)CC2)c(OC)c1OC	14.3% (active)
COc1ccc(O)c(/C=N/c2nc3ccccc3n2C)c1	0.05% (inactive)
COC(=O)C1=C(O)/C(=C\c2ccc(CNS(=O)(=O)c3ccc(Cl)cc3)o2)N=C1C	0.18% (inactive)
Cc1cccc(/C=N/n2c(-c3ccncc3)n[nH]c2=S)c1	7.13% (inactive)
Cc1ccc(N/C=C2/Sc3ccccc3NC2=O)cc1	0.14% (inactive)
CC(=O)OCC[N+](C)(C)C	13.6% (active)
CCCOc1ccc(Cn2c(=O)oc3ccc(C)cc32)cc1OC	6.44% (inactive)
Cc1nn(-c2ccccc2)c(N2CCCC2)c1/C=C1\N=C(c2ccc(OC(C)C)cc2)OC1=O	0.42% (inactive)
COc1ccc2c3c(cccc13)C(=O)CC2	1.92% (inactive)
O=C(CCSc1nnc(-c2ccco2)o1)Nc1ccccc1	24.7% (active)

Structure (SMILES)	fluorescence artifact activation
CCOc1ccc(N(C)c2ccc(/C=C3/SC(=S)NC3=O)cc2)cc1	0.1% (inactive)
Cn1cc(Cl)c(-c2nc3ccccc3[nH]2)n1	2.42% (inactive)
Cc1cccc(Nc2c([N+](=O)[O-])c(=O)oc3ccccc23)c1	7.76% (inactive)
CCOC(=O)/C(=C/C=C1\Sc2cc(C)c(C)cc2N1CC)C(C)=O	0.02% (inactive)
CN1c2ccccc2C(O)=C(C(=S)Nc2ccc(F)c(Cl)c2)S1(=O)=O	13.6% (active)
Cc1c(Br)c(C(=O)N2CCc3ccccc32)nn1C	0.13% (inactive)
CCN1CC=C2C(C#N)=C(N)C(C#N)(C#N)C(c3cc(Cl)ccc3Cl)C2C1 (stereo not drawn)	95% (active)
CCOC(=O)/C(=C\c1ccc(N2CCC(c3ccccc3)=N2)cc1)C(C)=O	-0.05% (inactive)
CCN1/C(=C/c2ccc3cc(C)ccc3[n+]2CC)Sc2ccccc21	15.3% (active)
COc1ccc(/C=C2\SC(=S)N(CCCC(=O)Nc3ccccn3)C2=O)cc1OC	0.11% (inactive)
C=CCn1c(=O)c(C(=O)NCCNCC)c(O)c2ccccc21	0.84% (inactive)
COc1ccc(OC)c(C2=C/C(=C/c3ccccn3)C(=O)O2)c1	0.07% (inactive)
O=C(OCCN1C(=O)c2cccc3c(N4CCOCC4)ccc(c23)C1=O)c1ccc(Cl)cc1	1.59% (inactive)
CC1=C(C(=O)N(C)C)C(c2ccc(C)s2)NC(=S)N1 (stereo not drawn)	0.26% (inactive)
Cc1nc(-n2[nH]c3c(c2=O)CCCC3)[nH]c(=O)c1Cc1ccccc1	7.51% (inactive)
S=C(Nc1ccc(N2CCOCC2)cc1)Nc1ccc2nc(-c3ccco3)c(-c3ccco3)nc2c1	8.46% (inactive)
COC1C(CO)OC(n2c3c(Cl)cccc3c3c4c(c5c6cccc(Cl)c6[nH]c5c32)C(=O)NC4=O)C(O)C1O (stereo not drawn)	0.02% (inactive)
CCCOc1ccc(C2C(C(=O)/C=C/c3ccco3)=C(O)C(=O)N2CCN2CCOCC2)cc1OC (stereo not drawn)	9.14% (inactive)
O=C1/C(=C\c2cc(Cl)c(O)c(Cl)c2)SC(=S)N1Cc1ccccc1	-0.11% (inactive)
Cc1cc(C)c[n+](-c2[nH]c(=O)sc2/C=N/NC([S-])=Nc2ccccc2)c1	0.17% (inactive)
O=C(O)c1cc(Cl)ccc1-c1ccc(/C=C/c2cc(C(F)(F)F)[nH]c(=O)n2)o1	21.8% (active)
CC(C)=CCC/C(C)=C/Cc1c(O)ccc(C(=O)/C=C/c2ccc(O)cc2)c1O	177% (active)
Nc1nc(SCC(=O)Nc2ccccc2)nc2nc3c(cc12)CCCC3	0.24% (inactive)
CC(=O)Nc1ccc2cc3ccc(NC(C)=O)cc3nc2c1	11.6% (inactive)

Reference: PubChem BioAssay AID504382 (The Scripps Research Institute Molecular Screening Center, 2011)
